Compound activity (PubChem BioAssay)
KCNK9 block = blocks the human KCNK9 two-pore domain potassium channel | Q9NPC2 | HEK293 KCNK9, FluxOR thallium flux fluorescence; active compounds read low | B-score at 10 µM | actives 1.2% (n = 310,000) | AID 488922;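 active = ratio B-score over 3 SD below the library mean, with starting fluorescence within 5 SD of its mean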;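 note: negative B-score means less thallium flux so channel inhibition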
Target sequence (Q9NPC2 whole entry, looked up, the tested form may be a part): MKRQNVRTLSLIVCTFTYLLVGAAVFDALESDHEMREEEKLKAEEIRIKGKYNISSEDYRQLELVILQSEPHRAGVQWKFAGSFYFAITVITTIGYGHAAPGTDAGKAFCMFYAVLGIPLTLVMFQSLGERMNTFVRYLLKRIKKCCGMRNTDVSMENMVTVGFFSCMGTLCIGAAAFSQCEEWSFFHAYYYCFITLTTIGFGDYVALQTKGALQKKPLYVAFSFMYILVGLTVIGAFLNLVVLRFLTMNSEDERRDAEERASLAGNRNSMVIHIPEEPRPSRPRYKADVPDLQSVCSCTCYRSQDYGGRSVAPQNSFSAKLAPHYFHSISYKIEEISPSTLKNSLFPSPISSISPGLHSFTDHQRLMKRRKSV
KCNQ1 pot = potentiates or activates the human KCNQ1 potassium channel; CHO-K1 KCNQ1, thallium flux FluxOR fluorescence; active compounds read high; actives 0.35% (n = 310,000); AID 2648; P51787; B-score at 10 µM;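 active = fluorescence ratio B-score, a plate-corrected score, at least three library SD, with initial intensity B-score within 5 SD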
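Schedule – 37 °C overnight plating, 90-min dark dye load, 20-min compound pretreatment · System – stable KCNQ1 CHO-K1 line · Probe or stimulus – thallium- and potassium-containing depolarizing buffer · Measured by – kinetic FluxOR fluorescence, 10 s baseline plus 110 s post-stimulus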
hERG protect = compounds protecting human hERG from proarrhythmic drug block; AID 1511; actives 0.51% (n = 310,000); activation (rescue from dofetilide block), less the hit threshold, % at 10 µM; CHO-hERG, FluxOR thallium flux, dofetilide IC70 present; Q12809;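 active = activation above the mean of controls blocked by dofetilide plus 5 SD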;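 note: thallium influx through hERG after potassium depolarization seen as dye fluorescence rise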
KCNQ1 inh = human KCNQ1 channel inhibition. CHO-K1 KCNQ1, FluxOR thallium flux fluorescence; active compounds read high. P51787. actives 1.3% (n = 310,000). AID 2642. B-score at 10 µM;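 active = compounds whose thallium flux B-score, printed positive for inhibition, exceeds three library SD while starting fluorescence stays within three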;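 note: channel opened by potassium depolarization with thallium stimulus after 20 min compound exposure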
Kir21 block = blocks the mouse Kir2.1 inward-rectifier potassium channel; HEK293-Kir2.1, FluxOR thallium flux fluorescence; active compounds read low; B-score at 10 µM; actives 0.85% (n = 310,000);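 active = fluorescence ratio B-score at or below minus 3 SD of library scores, with starting-brightness B-score within 2 SD, cut at about -4.2 in these data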;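 note: channel flux triggered by added potassium and thallium sulfate stimulus; B-score of peak minus minimum fluorescence over baseline after thallium stimulus; more negative B-score means stronger Kir2.1 block with less thallium influx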
KCNK3 block = human KCNK3 channel inhibition, primary screen; CHO-KCNK3 thallium flux, FluxOR fluorescence; active compounds read low; B-score at 10 µM; actives 0.84% (n = 340,000); AID 602410;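 active = B-score under library mean minus 4 SD, starting fluorescence ratio at most library mean plus 5 SD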;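 note: more negative B-score means stronger inhibition of thallium flux through KCNK3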
KCNK3 confirm = confirmation of human KCNK3 two-pore domain potassium channel inhibitors; shares compounds with KCNK3 block; CHO-KCNK3 thallium flux, FluxOR fluorescence; 0% buffer, 100% carvedilol maximal block; ratio percent of control, % at 10 µM; actives 99% (n = 2,400); AID 651638;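 active = ratio percent of control, averaged over triplicates, above buffer control mean plus 5 SD, cut at about 64% in these data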;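 note: ratio is the fluorescence rise from min to max over baseline after thallium stimulus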
KCNK3 uninduced = counter-screen for KCNK3 inhibitors: effect in non-induced cells; shares compounds with KCNK3 block; non-induced KCNK3 parental cells, FluxOR thallium flux; active compounds read low; thallium flux ratio (lower = more inhibition) at 10 µM; actives 40% (n = 2,400); AID 651747;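 active = thallium flux ratio, averaged over three wells, more than 5 SD below the buffer control mean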;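 note: host cells are CHO cells without KCNK3 induction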
Hits are given with their value; n = inactive; x = no result shown. Most compounds without a hit are left out; they make up all but 3.8% or so of the library.

SMILES	KCNK9 block	KCNQ1 pot	hERG protect	KCNQ1 inh	Kir21 block	KCNK3 block	KCNK3 confirm	KCNK3 uninduced
O=C1/C(=C/c2cccnc2)Sc2ccccc21	n	n	n	n	n	-9.6	102	n
COc1cccc(OCCn2cc(C(C)=O)c3ccccc32)c1	n	n	n	n	n	-9.2	124	n
Cc1[nH]n(-c2ccccc2)c(=O)c1C(c1ccccc1[N+](=O)[O-])C(C#N)C#N (centres undefined)	n	n	n	n	n	n	x	x
O=C(C1CCCN1S(=O)(=O)c1ccc(Cl)cc1)N1CCN(c2ccccc2)CC1 (centres undefined)	x	x	x	x	x	n	x	x
COn1c(SCc2ccccc2)nc2ccccc2c1=O	n	n	n	n	n	n	x	x
COc1ccc(OC)c(CCNC(=O)c2ccc3c(=O)[nH]c4c(C(=O)NC(C)C)sc(=S)n4c3c2)c1	n	n	n	10	n	-11	129	n
CCOC(=O)c1c(NC(=O)Cn2c(C)nc3ccccc32)sc2c1CCC2	n	n	n	n	n	-9.4	102	n
CCOc1ccccc1NC(=O)C(OC(=O)c1ccc(NC(=O)CC#N)cc1)c1ccccc1 (centres undefined)	n	n	n	8	n	-10	125	0.13
Oc1ccccc1-c1cc(C(F)(F)C(F)F)nc(-c2ccccc2)n1	n	n	n	n	n	n	x	x
O=C(Nc1nc(-c2ccccc2)cs1)c1cccs1	n	n	n	n	n	n	x	x
COc1ccc(Nc2nnc(-c3ccc(O)cc3)c3ccccc23)cc1	n	n	n	n	n	-8.9	98	n
COc1cccc(NC(=O)CN(C)C(=O)c2cc(-c3cccc(Br)c3)nc3ccccc23)c1	n	n	n	n	n	-14	128	n
CC[C@@H]1[C@H]2CCCC(=O)N3CC[C@@H](C[C@@H]1OC(=O)Nc1ccccc1)[C@@H]23	n	n	n	n	n	n	x	x
CCCN(CCC)C(=O)CC(c1ccccc1)C1CCOC(C)(C)C1 (centres undefined)	n	n	n	n	n	n	x	x
O=C(O)CCSCC(=O)Nc1c(C(=O)C2CC2)oc2ccccc12	n	n	n	n	n	n	x	x
COc1ccccc1OCCn1cc(C(=O)c2ccco2)c2ccccc21	-7.4	n	n	n	n	-12	102	n
COc1ccc(OCC(=O)OCC(=O)c2ccc(OC)c(F)c2)cc1	x	x	x	x	x	n	x	x
CCc1nc2ccccc2n1CCc1ccccc1	n	n	n	n	n	n	x	x
COc1ccc(C)cc1NC(=O)c1nn(C)c(C(=O)Nc2cc(C)ccc2OC)c1[N+](=O)[O-]	n	n	n	n	n	-9	81	n
CCOC(=O)CNC(=S)N(Cc1cccs1)C1CCCC1	n	n	n	n	n	n	x	x
CCOc1ccc(Br)cc1S(=O)(=O)N1CCSC1	n	n	n	n	-5	-9	88	n
O=C(CN1C(=O)c2ccccc2S1(=O)=O)Nc1ccccc1	n	n	n	n	n	n	x	x
O=C(Nc1ccc(Nc2ccccc2)cc1)c1ccc(Cl)c([N+](=O)[O-])c1	n	n	n	n	n	-11	125	0.15
Cc1ccc(C)c(OCCNc2ncccc2[N+](=O)[O-])c1	n	n	n	n	n	-12	102	n
Cc1noc(C)c1COc1cccc(C(=O)Oc2ccc3c(c2)OCO3)c1	n	n	n	n	n	-8.8	96	n
SMILES	KCNK9 block	KCNQ1 pot	hERG protect	KCNQ1 inh	Kir21 block	KCNK3 block	KCNK3 confirm	KCNK3 uninduced
CCCc1cc(C(=O)Nc2ccc(C(=O)c3ccccc3)cc2)n(C)n1	n	n	n	n	n	-13	132	0.15
COc1cc(C(=O)NCC(=O)N/N=C/c2ccc(-c3ccc([N+](=O)[O-])cc3)o2)cc(OC)c1OC	n	n	n	n	n	-10	95	n
CN(C(=O)CSc1cc(Cl)ccc1Cl)C1CCS(=O)(=O)C1 (centres undefined)	x	x	x	x	x	n	x	x
CCn1nnnc1SCC(=O)N(C)C1CCS(=O)(=O)C1 (centres undefined)	x	x	x	x	x	n	x	x
CCOC(=O)N1CCN(C2CCCN(C(=O)c3ccccc3N(C)C)C2)CC1 (centres undefined)	n	n	n	n	n	n	x	x
CCCCC(=O)Nc1ccc(C(=O)c2ccccc2)cc1	-6.8	n	n	n	n	n	96	n
Clc1ccccc1-c1nc(-c2ccc(Br)o2)no1	n	n	n	n	n	-10	123	0.15
Cc1ccc(-c2onc(C)c2C)cc1S(=O)(=O)N1CCOc2ccccc21	n	n	n	n	n	-9.8	126	0.15
O=C(NCCn1cc(SCc2ccc(F)cc2)c2ccccc21)c1ccccc1F	-7.5	n	n	11	n	-16	140	0.12
CCCCSc1nnc2c(n1)OC(C(=O)c1ccccc1)Nc1ccccc1-2 (centres undefined)	n	n	n	n	n	x	x	x
O=C(CN1C(=O)NC2(CCc3ccccc32)C1=O)Nc1ccc(Br)cc1F (centres undefined)	x	x	x	x	x	n	x	x
Cc1[nH]c2ccc(F)cc2c1CCN(Cc1cccnc1)C(=S)Nc1ccccc1	n	n	n	n	n	-10	91	n
Cc1onc(-c2ccccc2)c1C(=O)N1CCN(Cc2ccccc2)CC1	n	n	n	n	n	n	x	x
c1ccc(CN2CCN(c3nc(NCc4ccco4)c4ccccc4n3)CC2)cc1	n	n	n	n	n	-11	141	0.1
CC1CCc2sc(C(=O)N/N=C/c3ccc(O)cc3)cc2C1 (centres undefined)	n	n	n	n	n	-10	57	n
CCc1nnc(SCC(=O)Nc2ccccc2)n1CC1CCCO1 (centres undefined)	n	n	n	n	n	-8.7	79	0.16
CCN(c1ccccc1)c1cc(C)nc2nc(C)nn12	n	n	n	n	n	n	x	x
Cc1cc(C)cc(NC(=S)Nc2ccc(Cl)c(Cl)c2)c1	n	n	n	12	n	-14	146	0.11
CCOC(=O)c1cnc2ccc(C)cc2c1NCCN1CCOCC1	n	n	n	n	n	-8.8	100	n
Cc1ccc2nc(-c3ccc(NC(=S)NC4CC(C)(C)NC(C)(C)C4)cc3)sc2c1	n	n	n	8	-5.1	-15	125	0.15
O=C(COC(=O)c1cc([N+](=O)[O-])ccc1NCCO)Nc1cccnc1Cl	x	x	x	x	x	n	x	x
